ChEMBL document CHEMBL1127542, “Inhibitors of acyl-CoA:cholesterol O-acyl transferase (ACAT) as hypocholesterolemic agents. 8. Incorporation of amide or amine functionalities into a series of disubstituted ureas and carbamates. Effects on ACAT inhibition in vitro and efficacy in vivo” (J Med Chem, 1994)

Assays:
Rattus norvegicus = species: Rattus norvegicus; assay: Percent change in total cholesterol in cholic acid (0.5%)-cholesterol (1.5%)-peanut oil (5.5%)-fed rats; format: functional
How it was run: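 Acute screen: rats given a single gavage dose, 50 mg/kg standard unless noted, suspended in carboxymethylcellulose plus Tween-20 in water, then a single high-fat, high-cholesterol meal (0.5% cholic acid, 1.5% cholesterol, 5.5% peanut oil). Overnight rise in plasma total cholesterol measured as % change versus control. Stomachs checked for food. ANOVA with Fisher's multiple range test, p<0.05.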

[1] = target: Sterol O-acyltransferase 1 (Oryctolagus cuniculus); assay: In vitro inhibition of rabbit intestinal acyl coenzyme A:cholesterol acyltransferase using [1-14C]oleolyl-CoA

Row | IC50 [1] [nM] | Compound | Change (Rattus norvegicus) [%]
1 | 150 | CC(C)c1cccc(C(C)C)c1NC(=O)NCC(NCc1ccc(N(C)C)cc1)c1ccccc1 (single isomer, unassigned; (-)) | -45
2 | 570 | CCCCCCC(=O)NC(COC(=O)Nc1c(C(C)C)cccc1C(C)C)c1ccccc1 (stereo in doubt; 34a(-)) | -2
3 | 5100 | CCCCCCC(=O)NC(COC(=O)Nc1c(C(C)C)cccc1C(C)C)c1ccccc1 (single isomer, unassigned; (+)) | –
4 | 610 | CCCCC(=O)NCC(CNC(=O)Nc1c(C(C)C)cccc1C(C)C)c1ccccc1 (stereo unspecified) | -6
5 | 3600 | CC(C)c1cccc(C(C)C)c1NC(=O)NC(CNC(=O)c1ccccc1)c1ccccc1 (stereo unspecified) | –
6 | 110 | CCCCCNC(CNC(=O)Nc1c(C(C)C)cccc1C(C)C)c1ccccc1 (racemic) | -38
7 | 49 | CCCCCCNC(CNC(=O)Nc1c(C(C)C)cccc1C(C)C)c1ccccc1 (racemic) | -41
8 | 380 | CC(C)c1cccc(C(C)C)c1NC(=O)NCC(NC(=O)CCCCCBr)c1ccccc1 (stereo unspecified) | -36
9 | 330 | COc1ccc(C(=O)NC(CNC(=O)Nc2c(C(C)C)cccc2C(C)C)c2ccccc2)cc1 (stereo unspecified) | -7
10 | 440 | CC(C)c1cccc(C(C)C)c1NC(=O)NCC(NC(=O)c1cnccn1)c1ccccc1 (stereo unspecified) | -19
11 | 440 | CC(C)c1cccc(C(C)C)c1NC(=O)NCC(NC(=O)c1ccco1)c1ccccc1 (stereo unspecified) | -37
12 | 110 | CCCCCCCNC(CNC(=O)Nc1c(C(C)C)cccc1C(C)C)c1ccccc1 (racemic) | -25
13 | 64 | CC(C)c1cccc(C(C)C)c1NC(=O)NCC(NCC1CC1)c1ccccc1 (single isomer, unassigned; (-)) | -51
14 | 3200 | CC(C)c1cccc(C(C)C)c1NC(=O)NCC(NC(=O)c1ccncc1)c1ccccc1 (stereo unspecified) | -12
15 | 99 | CC(C)c1cccc(C(C)C)c1NC(=O)NCC(NCc1ccco1)c1ccccc1 (single isomer, unassigned; (+)) | -23
16 | 510 | CC(C)c1cccc(C(C)C)c1NC(=O)NCC(NC(=O)c1ccc(C(F)(F)F)cc1)c1ccccc1 (stereo unspecified) | -9
17 | 80 | CC(C)c1cccc(C(C)C)c1NC(=O)NCC(NC(=O)c1ccccn1)c1ccccc1 (stereo unspecified) | -24
18 | 2500 | CC(C)c1cccc(C(C)C)c1NC(=O)OCC(NC(=O)OC(C)(C)C)c1ccccc1 (stereo unspecified) | –
19 | 51 | CC(C)c1cccc(C(C)C)c1NC(=O)NCC(NCc1cccs1)c1ccccc1 (single isomer, unassigned; (+)) | -19
20 | 48 | CC(C)c1cccc(C(C)C)c1NC(=O)NCC(NCc1ccoc1)c1ccccc1 (stereo unspecified) | -38
21 | 350 | Cc1ccc(C(=O)NC(CNC(=O)Nc2c(C(C)C)cccc2C(C)C)c2ccccc2)cc1 (stereo unspecified) | -1
22 | 430 | CCCCC(=O)NC(CNC(=O)Nc1c(C(C)C)cccc1C(C)C)c1ccccc1 (stereo unspecified) | -8
23 | 200 | CCCCCCCCCCCC(=O)NC(COC(=O)Nc1c(C(C)C)cccc1C(C)C)c1ccccc1 (stereo unspecified) | -16
24 | 60 | CC(C)c1cccc(C(C)C)c1NC(=O)NCC(NCc1ccc(N(C)C)cc1)c1ccccc1 (stereo in doubt; 9n(+)) | -56
25 | 590 | CCCCCCCCCC(=O)NC(CNC(=O)Nc1c(C(C)C)cccc1C(C)C)c1ccccc1 (stereo unspecified) | -29
26 | 48 | CC(C)c1cccc(C(C)C)c1NC(=O)NCC(NCc1ccco1)c1ccccc1 (single isomer, unassigned; (-)) | -18

More lines, now with the values behind:

Row | Compound | IC50 [1] [nM] | Change (Rattus norvegicus) [%]
27 | COc1ccc(CNC(CNC(=O)Nc2c(C(C)C)cccc2C(C)C)Cc2ccccc2)cc1 (single isomer, unassigned; (-)) | 270 | -30
28 | CCCCCCCCCCNC(CNC(=O)Nc1c(C(C)C)cccc1C(C)C)c1ccccc1 (racemic) | 83 | -38
29 | COc1ccccc1CNC(CNC(=O)Nc1c(C(C)C)cccc1C(C)C)c1ccccc1 (single isomer, unassigned; (-)) | 45 | -23
30 | COc1ccc(C(=O)NC(CNC(=O)Nc2c(C(C)C)cccc2C(C)C)C2CCCCC2)cc1 (racemic) | 250 | -15
31 | CC(C)c1cccc(C(C)C)c1NC(=O)NCC(CNC(=O)c1ccccn1)c1ccccc1 (stereo unspecified) | 300 | -7
32 | CC(C)c1cccc(C(C)C)c1OC(=O)NCC(NC(=O)OC(C)(C)C)c1ccccc1 (single isomer, unassigned; (-)) | 430 | 20
33 | CC(C)c1cccc(C(C)C)c1NC(=O)NCC(NCc1ccccc1)c1ccccc1 (stereo in doubt; 9k(+)) | 53 | -41
34 | CC(C)c1cccc(C(C)C)c1NC(=O)NCC(NCc1ccccn1)c1ccccc1 (stereo unspecified) | 140 | -15
35 | COc1ccc(C(=O)NC(C)(CNC(=O)Nc2c(C(C)C)cccc2C(C)C)c2ccccn2)cc1 (racemic) | 610 | -23
36 | CC(C)c1cccc(C(C)C)c1NC(=O)NCC(CNCc1ccccc1)c1ccccc1 (stereo unspecified) | 160 | -46
37 | CCCCCCCCCCCC(=O)NC(CNC(=O)Oc1c(C(C)C)cccc1C(C)C)c1ccccc1 (single isomer, unassigned; (-)) | 51 | 25
38 | CC(C)c1cccc(C(C)C)c1NC(=O)NCC(NCc1ccc(O)c(CN(C)C)c1)c1ccccc1 (single isomer, unassigned; (-)) | 490 | -46
39 | CCCC(CCC)(CNC(=O)Nc1c(C(C)C)cccc1C(C)C)NC(=O)c1ccc(OC)cc1 | 90 | -25
40 | CCCCCCCCCCCC(=O)NC(CNC(=O)Nc1c(C(C)C)cccc1C(C)C)c1ccccc1 (stereo unspecified) | 77 | -16
41 | CCCCCCCCCCC(C)(C)C(=O)Nc1c(OC)cc(OC)cc1OC [CL-976] | – | -44
42 | COc1ccc(CNC(CNC(=O)Nc2c(C(C)C)cccc2C(C)C)CC(C)C)cc1 (stereo unspecified) | 50 | -32
43 | CC(C)c1cccc(C(C)C)c1NC(=O)NCC(NCc1cccc([N+](=O)[O-])c1)c1ccccc1 (single isomer, unassigned; (-)) | 45 | -32
44 | CC(C)c1cccc(C(C)C)c1NC(=O)NCC(NC(=O)c1cccc2ccccc12)c1ccccc1 (stereo unspecified) | 970 | -14
45 | COc1ccc(CNC(CNC(=O)Nc2c(C(C)C)cccc2C(C)C)c2ccccc2)cc1 (racemic) | 48 | -54
46 | COc1ccc(CNC(CNC(=O)Nc2c(C(C)C)cccc2C(C)C)C(C)C)cc1 (single isomer, unassigned; (-)) | 80 | -41
47 | CC(C)c1cccc(C(C)C)c1NC(=O)NCC(NCc1ccccc1C(F)(F)F)c1ccccc1 (single isomer, unassigned; (-)) | 45 | -42

Row | Compound | IC50 [1] [nM] | Change (Rattus norvegicus) [%]
48 | Cc1ccc(CNC(CNC(=O)Nc2c(C(C)C)cccc2C(C)C)c2ccccc2)cc1 (racemic) | 52 | -45
49 | COc1ccc(CNC(CCSC)CNC(=O)Nc2c(C(C)C)cccc2C(C)C)cc1 (single isomer, unassigned; (+)) | 490 | -31
50 | CC(C)c1cccc(C(C)C)c1NC(=O)NCC(NC(=O)c1ccc2ccccc2[n+]1[O-])c1ccccc1 (stereo unspecified) | 150 | -21
51 | CC(C)c1cccc(C(C)C)c1NC(=O)NCC(NCc1ccncc1)c1ccccc1 (single isomer, unassigned; (+)) | 1200 | -19
52 | COc1ccc(CNC(CNC(=O)Nc2c(C(C)C)cccc2C(C)C)c2ccccc2)cc1 (single isomer, unassigned; (-)) | 39 | -45
53 | CC(C)c1cccc(C(C)C)c1NC(=O)NCC(CN(Cc1ccccc1)Cc1ccccc1)c1ccccc1 (stereo unspecified) | 7600 | –
54 | CCCCCCCCCC(=O)NC(CNC(=O)Oc1c(C(C)C)cccc1C(C)C)c1ccccc1 (racemic) | 760 | 25
55 | CC(C)c1cccc(C(C)C)c1NC(=O)NCC(NC(=O)CCCCCN(CCO)CCO)c1ccccc1 (stereo unspecified) | 2800 | -4
56 | CC(C)c1cccc(C(C)C)c1NC(=O)NCC(NCc1cccnc1)c1ccccc1 (stereo unspecified) | 370 | -26
57 | CCCCCCCCCCCCCCCCCC(=O)NC(CNC(=O)Nc1c(C(C)C)cccc1C(C)C)c1ccccc1 (stereo unspecified) | 1700 | 8
58 | CC(C)c1cccc(C(C)C)c1NC(=O)NCC(NC(=O)c1cc2ccccc2[nH]1)c1ccccc1 (stereo unspecified) | 2300 | -3
59 | CC(C)c1cccc(C(C)C)c1NC(=O)NCC(NC(=O)c1ccc2ccccc2n1)c1ccccc1 (stereo unspecified) | 150 | -31
60 | CCCCCCCCCCCCCCCCCCNC(CNC(=O)Nc1c(C(C)C)cccc1C(C)C)c1ccccc1 (racemic) | 230 | -3
61 | COc1ccc(C(=O)NC(C)(C)CNC(=O)Nc2c(C(C)C)cccc2C(C)C)cc1 | – | -9
62 | CC(C)c1cccc(C(C)C)c1NC(=O)NCC(NCc1ccccc1)c1ccccc1 (racemic) | 51 | -36
63 | CC(C)c1cccc(C(C)C)c1NC(=O)OCC(NCc1ccc(N(C)C)cc1)c1ccccc1.Cl (stereo unspecified) | – | -23
64 | COc1ccc(CNC(CNC(=O)Nc2c(C(C)C)cccc2C(C)C)c2ccccc2)cc1 (stereo in doubt; 9m(+)) | 70 | -36
65 | COc1ccc(C(=O)NC2(CNC(=O)Nc3c(C(C)C)cccc3C(C)C)CCCC2)cc1 | 500 | -6
66 | CC(C)c1cccc(C(C)C)c1NC(=O)NCC(CN(C)Cc1ccccc1)c1ccccc1 (stereo unspecified) | > 10000 | –
67 | CC(C)c1cccc(C(C)C)c1NC(=O)NCC(Cc1ccccc1)NCc1ccccc1O (stereo unspecified) | 410 | -37
